The target in assay [1] is HsTFIIS LW domain. The experiment in a line: ITC of HsLeo1 peptides with the HsTFIIS LW domain. Conditions: HsTFIIS LW domain mutant printed as W339A. Type of assay: binding, Homo sapiens. The gist of the method:
(§1)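 Recombinant N-His-tagged LW domain (wild type or point mutant), expressed in E. coli BL21 (DE3) (0.5 mM IPTG, 16 °C, 20 h) and purified by Ni-NTA, gel filtration and ion exchange. ITC: 50 uM protein in cell, 1mM synthetic Leo1 peptides in syringe, 16 × 2 μl injections at 120 s intervals. Buffer: 25 mM Tris, 200 mM NaCl, 1 mM EDTA, 1 % glycerol, pH 7.4, 25 °C. Peptide-into-buffer heat of dilution subtracted.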

The target in assay [2] is HsTFIIS LW domain (Homo sapiens, UniProt P23193, W73A). Kind of assay: ITC of HsLeo1 peptides with the HsTFIIS LW domain. The assay is classed as binding. Conditions: HsTFIIS1–96 LW mutant W73A, pH 7.4, 200 mM NaCl, 25 °C. The gist of the method:
as §1

For assay [3], the target named is HsTFIIS LW domain (Homo sapiens, UniProt P23193, L41A). The experiment in a line: ITC of HsLeo1 peptides with the HsTFIIS LW domain. The assay is classed as binding. Particulars: HsTFIIS1–96 LW mutant L41A, pH 7.4, 200 mM NaCl, 25 °C. Summed up: as §1
In assay [4] the target is HsTFIIS LW domain (Homo sapiens, UniProt P23193). Kind of assay: ITC of HsLeo1 peptides with the HsTFIIS LW domain. The assay is classed as binding. Particulars: pH 7.4, 25 °C. Summed up: as §1
In assay [5] the target is HsTFIIS LW domain (Homo sapiens, UniProt P23193, K67A). Kind of assay: ITC of HsLeo1 peptides with the HsTFIIS LW domain. The assay is classed as binding. Particulars: HsTFIIS1–96 LW mutant K67A, pH 7.4, 200 mM NaCl, 25 °C. The gist of the method: as §1
Assay [6] addresses HsTFIIS LW domain (Homo sapiens, UniProt P23193, I70A). Kind of assay: ITC of HsLeo1 peptides with the HsTFIIS LW domain. The assay is classed as binding. Particulars: HsTFIIS1–96 LW mutant I70A, pH 7.4, 200 mM NaCl, 25 °C. The gist of the method:
as §1

For assay [7], the target named is TbTFIIS2–2 LW domain (residue 251–359) F340A (T. brucei). The experiment in a line: ITC.
Assay [8] deals with TbTFIIS2–2 LW domain (residue 251–359) L336A (T. brucei). Kind of assay: ITC. On the technique in general: In ITC the heat of successive injections is recorded.
Assay [9] has as its target ScTFIIS LW domain (Saccharomyces cerevisiae, UniProt P07273, L41A). Type of assay: binding. Conditions: ScTFIIS1–81 LW mutant L41A, pH 7.4, 25 °C.
Assay [10] concerns the target ScTFIIS LW domain (Saccharomyces cerevisiae, UniProt P07273, W72A). The assay is classed as binding. Conditions: ScTFIIS1–81 LW mutant W72A; ITC, pH 7.4, 200 mM NaCl, 25 °C.
Assay [11] concerns the target ScTFIIS LW domain (Saccharomyces cerevisiae, UniProt P07273, I69A). The assay is classed as binding. Conditions: ScTFIIS1–81 LW mutant I69A, pH 7.4, 25 °C.
In assay [12] the target is ScTFIIS LW domain (Saccharomyces cerevisiae, UniProt P07273). Type of assay: binding.
Assay [13] concerns the target ScTFIIS LW domain (Saccharomyces cerevisiae, UniProt P07273, K66A). Type of assay: binding. Conditions: ScTFIIS1–81 LW mutant K66A, pH 7.4, 25 °C.
Assay [14] has as its target HsTFIIS LW domain without the C-terminus (residue 1–78) (H. sapiens, UniProt P23193 1-78). The experiment in a line: ITC.
Assay [15] has as its target HsTFIIS LW domain (residue 1–96) K67A (H. sapiens, UniProt P23193 1-96, K67A). Kind of assay: ITC.
The target of assay [16] is HsTFIIS LW domain (residue 1–96), wild type (H. sapiens, UniProt P23193 1-96). Kind of assay: ITC.
The target in assay [17] is T1, ScTFIIS LW domain (residue 1–81), wild type (S. cerevisiae, UniProt P07273 1-81).
T1 sequence (looked up): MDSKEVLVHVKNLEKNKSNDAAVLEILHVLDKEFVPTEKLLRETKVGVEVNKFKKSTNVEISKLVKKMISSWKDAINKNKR
Kind of assay: ITC.

In assay [18] the target is T2, ScTFIIS LW domain, longer version (residue 1–93) (S. cerevisiae, UniProt P07273 1-93).
T2 sequence (looked up): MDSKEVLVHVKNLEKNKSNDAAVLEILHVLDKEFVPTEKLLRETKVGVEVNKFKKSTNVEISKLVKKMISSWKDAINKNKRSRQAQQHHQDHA
The experiment in a line: ITC.

In assay [19] the target is T3, ScTFIIS LW domain (residue 1–81) K66A (S. cerevisiae, UniProt P07273 1-81, K66A).
T3 sequence (looked up): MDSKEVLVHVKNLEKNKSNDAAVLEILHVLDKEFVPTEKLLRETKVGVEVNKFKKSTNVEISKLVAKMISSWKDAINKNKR
The experiment in a line: ITC.

Assay [20] addresses T4, ScTFIIS LW domain (residue 1–81) L41A (S. cerevisiae, UniProt P07273 1-81, L41A).
T4 sequence (looked up): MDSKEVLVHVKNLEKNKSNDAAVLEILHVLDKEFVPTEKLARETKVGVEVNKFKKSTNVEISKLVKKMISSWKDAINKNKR
The experiment in a line: ITC.

Assay [21] has as its target T5, ScTFIIS LW domain (residue 1–81) I69A (S. cerevisiae, UniProt P07273 1-81, I69A).
T5 sequence (looked up): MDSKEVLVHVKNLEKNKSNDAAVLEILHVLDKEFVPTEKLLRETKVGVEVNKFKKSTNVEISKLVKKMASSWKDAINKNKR
Kind of assay: ITC.

Broadly, the Kd is a measure of binding affinity in units of concentration. Low readings indicate a tighter complex, high ones a looser complex. By stoichiometry N is commonly meant a count of units in the complex or per binding partner.

Where two headings read alike, the source gives them in different places. Peptide text beside a SMILES is read from it.

With `CC(C)C[C@H](NC(=O)[C@H](CCC(=O)O)NC(=O)[C@H](CCCCN)NC(=O)[C@H](CC(N)=O)NC(=O)[C@H](CO)NC(=O)[C@@H]1CCCN1C(=O)[C@@H](N)CCC(N)=O)C(=O)N[C@@H](Cc1ccccc1)C(=O)NCC(=O)N[C@@H](CC(=O)O)C(=O)N[C@@H](CC(=O)O)C(=O)N[C@@H](CO)C(=O)N[C@@H](CCC(=O)O)C(=O)N[C@@H](CC(=O)O)C(=O)N[C@@H](CCC(=O)O)C(=O)NCC(=O)O` [HsLeo1_55–70] (H-QPSNKELFGDDSEDEG-OH; N-terminus and C-terminus assumed), at HsTFIIS LW domain [1], the “binding (ITC), result in words” value was “abolishes the interactions”. Also, the Kd result is recorded as “no binding” on HsTFIIS LW domain [2], “no binding” on HsTFIIS LW domain [3], “weak binding” at HsTFIIS LW domain [5] and “no binding” on HsTFIIS LW domain [6]. For the same molecule, the “N (ITC binding stoichiometry)” value is given as 1.00 at HsTFIIS LW domain [4] (HsTFIIS1–78 LW) and 0.96 at HsTFIIS LW domain [4] (wild type HsTFIIS1–96 LW).

With “TbLeo1 peptide (residue 71–86) containing the LFG motif”, the Kd in assay [7] was 9.33 µM; in assay [8], 1110 nM.

For `CC(C)C[C@H](NC(=O)[C@H](CCC(=O)O)NC(=O)[C@H](C)NC(=O)[C@H](CC(=O)O)NC(=O)[C@H](CCC(=O)O)NC(=O)[C@@H](N)CCC(=O)O)C(=O)N[C@@H](CC(=O)O)C(=O)N[C@@H](CC(=O)O)C(=O)N[C@@H](CC(C)C)C(=O)N[C@@H](Cc1ccccc1)C(=O)NCC(=O)N[C@@H](CC(=O)O)C(=O)N[C@@H](CC(=O)O)C(=O)N[C@@H](CC(N)=O)C(=O)N[C@@H](CC(=O)O)C(=O)O` [ScLeo1_54–68] (H-EEDAELDDLFGDDND-OH; N-terminus and C-terminus assumed), the “N (ITC binding stoichiometry)” value is reported as 1.03 on ScTFIIS LW domain [9]; 0.99 at ScTFIIS LW domain [11]; 1.04 on ScTFIIS LW domain [12] (ScTFIIS LW1–93, pH 7.4, 25 °C); 1.00 at ScTFIIS LW domain [12] (wild type ScTFIIS1–81 LW, pH 7.4, 25 °C); 0.95 at ScTFIIS LW domain [13]. Moreover, the Kd result on ScTFIIS LW domain [10] is reported as “weak binding”.

Consider ADMEDLFGSDADSEA (peptide, UniProt Q8WVC0 2-16, looked up) [HsLeo1 peptide (residue 2–16) containing an LFG motif], for which the “stoichiometry N” value in assay [14], in [15] and in assay [16] was 1 throughout.

For the molecule EEDAELDDLFGDDND (peptide, UniProt P38439 54-68, looked up) [ScLeo1 peptide (residue 54–68) containing the LFG motif], the Kd stood at 3.3 µM in assay [17]; 1390 nM in [18]; 5.1 µM in assay [19]; 37 µM in assay [20]; 44 µM in assay [21]. Besides, the “stoichiometry N” value was found to be 1 in [17]; 1.04 in assay [18]; 0.95 in [19]; 1.03 in assay [20]; 0.99 in assay [21].

For QPSNKELFGDDSEDEG (peptide, UniProt Q8WVC0 55-70, looked up) [HsLeo1 peptide (residue 55–70) containing an LFG motif], in [14], the Kd was determined as 57.6 µM and the “stoichiometry N” value was 1. Moreover, in assay [16], the Kd was 44 µM and the “stoichiometry N” value stood at 0.96.

The record behind these values is publication PMC11164251 (International journal of biological macromolecules, 2023).
